Experimental data taken from ChEMBL document CHEMBL2163259, “ADME-guided design and synthesis of aryloxanyl pyrazolone derivatives to block mutant superoxide dismutase 1 (SOD1) cytotoxicity and protein aggregation: potential application for the treatment of amyotrophic lateral sclerosis” (J Med Chem, 2012).
Activity calls are given as the source filed them. The rule behind the calls is not given here.

How the values were obtained:
Mus musculus [1] = assay: Neuroprotective activity in SOD1 G93A mutant B6SJL mouse ALS model assessed as life extension at 20 mg/kg administered qd for 1 week relative to untreated control; format: functional
Caco-2 = assay: Apparent permeability from apical to basolateral side in human Caco2 cells; format: ADME, cell-based
[2] = Efflux ratio of permeability from basolateral to apical side over apical to basolateral side in human Caco2 cells; format: ADME, cell-based; settings: Caco-2
[3] = Plasma concentration in B6SJL mouse at 300 mg/kg after 6 hrs by mass spectrometry; format: ADME, organism-based; parameters: dose 300 mg/kg
How it was run: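 Single 300 mg/kg bolus i.p. injection in B6SJL mice; blood and brain collected at 0, 1, 3, 6, 12 and 24 h, flash frozen in liquid nitrogen and stored at -80 °C. Samples analysed by mass spectrometry with ESI ionization in MRM mode.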

Rattus norvegicus [4] = assay: Dose normalised AUC in Sprague-Dawley rat at 1 mg/kg, po; format: ADME, organism-based; parameters: dose 1 mg/kg, route oral; settings: in vivo
How it was run: (§1)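 Sprague-Dawley rats given a single 1 mg/kg bolus, intravenous or oral. Plasma PK parameters (AUC, dose-normalised AUC, half-life, clearance, Vss, Cmax, Tmax, oral bioavailability) derived from plasma levels.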

[5] = Half life in Sprague-Dawley rat at 1 mg/kg, iv; format: ADME, organism-based; parameters: dose 1 mg/kg, route intravenous; settings: in vivo; how it was run: as §1
[6] = Cmax in Sprague-Dawley rat at 1 mg/kg, po; format: ADME, organism-based; parameters: dose 1 mg/kg, route oral; settings: in vivo; how it was run: as §1
[7] = target: Adenosine receptor A2a (Homo sapiens) (UniProt P29274); assay: Inhibition of human adenosine A2 receptor at 10 uM by radioligand displacement assay
How it was run: (§2)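 LeadProfilingScreen panel of 68 in vitro enzyme and receptor assays. Compound tested at 10 μM in duplicate.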

[8] = target: Alpha-2A adrenergic receptor (Homo sapiens) (UniProt P08913); assay: Inhibition of human adrenergic alpha2A receptor at 10 uM by radioligand displacement assay; how it was run: as §2
[9] = target: Beta-1 adrenergic receptor (Homo sapiens) (UniProt P08588); assay: Inhibition of human beta1 adrenergic receptor at 10 uM by radioligand displacement assay; how it was run: as §2
Chain of Beta-1 adrenergic receptor (Homo sapiens) (P08588 whole entry, looked up): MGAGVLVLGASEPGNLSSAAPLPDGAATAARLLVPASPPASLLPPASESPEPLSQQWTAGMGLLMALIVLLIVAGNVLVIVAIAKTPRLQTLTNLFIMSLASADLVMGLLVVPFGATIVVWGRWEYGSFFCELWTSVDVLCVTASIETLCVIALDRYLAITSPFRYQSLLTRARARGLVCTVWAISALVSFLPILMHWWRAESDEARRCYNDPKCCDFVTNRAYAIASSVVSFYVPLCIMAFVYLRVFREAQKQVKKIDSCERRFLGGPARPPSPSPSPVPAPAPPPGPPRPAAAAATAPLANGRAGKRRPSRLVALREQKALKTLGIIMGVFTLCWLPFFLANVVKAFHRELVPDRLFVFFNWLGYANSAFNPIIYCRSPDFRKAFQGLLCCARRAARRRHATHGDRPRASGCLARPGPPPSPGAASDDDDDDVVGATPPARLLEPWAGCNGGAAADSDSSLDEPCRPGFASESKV

[10] = target: Beta-2 adrenergic receptor (Homo sapiens) (UniProt P07550); assay: Inhibition of human beta2 adrenergic receptor at 10 uM by radioligand displacement assay; how it was run: as §2
Chain of Beta-2 adrenergic receptor (Homo sapiens) (P07550 whole entry, looked up): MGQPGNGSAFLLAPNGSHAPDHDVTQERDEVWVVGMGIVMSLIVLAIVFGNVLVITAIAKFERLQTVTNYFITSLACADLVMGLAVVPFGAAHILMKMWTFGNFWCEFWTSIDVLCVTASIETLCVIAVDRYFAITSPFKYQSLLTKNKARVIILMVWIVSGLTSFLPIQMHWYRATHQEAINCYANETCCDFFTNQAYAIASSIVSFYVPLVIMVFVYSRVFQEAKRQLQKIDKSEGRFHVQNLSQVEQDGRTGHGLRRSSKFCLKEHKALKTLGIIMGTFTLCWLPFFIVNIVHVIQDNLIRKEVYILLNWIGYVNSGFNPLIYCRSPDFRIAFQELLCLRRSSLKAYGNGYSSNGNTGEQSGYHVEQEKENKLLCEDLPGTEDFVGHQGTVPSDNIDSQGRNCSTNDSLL

[11] = target: B1 bradykinin receptor (Homo sapiens) (UniProt P46663); assay: Inhibition of human bradykinin B1 receptor at 10 uM by radioligand displacement assay; how it was run: as §2
Chain of B1 bradykinin receptor (Homo sapiens) (P46663 whole entry): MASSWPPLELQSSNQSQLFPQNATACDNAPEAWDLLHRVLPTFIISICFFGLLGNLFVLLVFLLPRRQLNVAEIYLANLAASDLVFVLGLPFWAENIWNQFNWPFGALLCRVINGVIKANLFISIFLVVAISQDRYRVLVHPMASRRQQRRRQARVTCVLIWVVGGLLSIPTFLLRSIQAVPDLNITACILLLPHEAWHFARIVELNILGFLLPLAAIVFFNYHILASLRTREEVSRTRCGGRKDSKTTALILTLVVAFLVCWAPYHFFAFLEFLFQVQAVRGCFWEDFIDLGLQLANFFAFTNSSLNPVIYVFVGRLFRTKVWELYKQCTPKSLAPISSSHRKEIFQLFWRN

[12] = target: B2 bradykinin receptor (Homo sapiens) (UniProt P30411); assay: Inhibition of human bradykinin B2 receptor at 10 uM by radioligand displacement assay; how it was run: as §2
[13] = target: L-type calcium channel, benzothiazepine site (Rattus norvegicus, UniProt P22002+P27732+Q02485); assay: Inhibition of rat calcium channel L-type, benzothiazepine site at 10 uM by radioligand displacement assay
How it was run: (§3)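 Single concentration of 10 μM, tested in duplicate as part of a contracted panel of 68 in vitro enzyme and receptor assays. The panel covers common adverse CNS, cardiovascular, pulmonary and genotoxic targets.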

[14] = target: D(1A) dopamine receptor (Homo sapiens) (UniProt P21728); assay: Inhibition of human dopamine D1 receptor at 10 uM by radioligand displacement assay; how it was run: as §2
Chain of D(1A) dopamine receptor (Homo sapiens) (P21728 whole entry): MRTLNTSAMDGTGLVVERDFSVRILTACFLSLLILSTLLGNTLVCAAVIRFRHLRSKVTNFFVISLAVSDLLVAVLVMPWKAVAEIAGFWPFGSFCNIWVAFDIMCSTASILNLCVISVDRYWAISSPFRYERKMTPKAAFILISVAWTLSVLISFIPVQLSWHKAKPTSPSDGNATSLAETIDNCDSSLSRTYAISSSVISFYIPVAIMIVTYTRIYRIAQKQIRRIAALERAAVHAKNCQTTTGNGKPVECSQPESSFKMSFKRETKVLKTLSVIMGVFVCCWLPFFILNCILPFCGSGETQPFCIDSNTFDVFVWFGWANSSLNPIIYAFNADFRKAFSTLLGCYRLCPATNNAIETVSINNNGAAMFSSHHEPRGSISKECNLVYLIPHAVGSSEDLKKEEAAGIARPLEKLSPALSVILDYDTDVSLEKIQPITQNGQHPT

Homo sapiens = species on record: Homo sapiens; assay: Inhibition of human dopamine D4.2 receptor at 10 uM by radioligand displacement assay; how it was run: as §3
[15] = target: Endothelin-1 receptor (Homo sapiens) (UniProt P25101); assay: Inhibition of human endothelin ETA at 10 uM by radioligand displacement assay; how it was run: as §3
Chain of Endothelin-1 receptor (Homo sapiens) (P25101 whole entry): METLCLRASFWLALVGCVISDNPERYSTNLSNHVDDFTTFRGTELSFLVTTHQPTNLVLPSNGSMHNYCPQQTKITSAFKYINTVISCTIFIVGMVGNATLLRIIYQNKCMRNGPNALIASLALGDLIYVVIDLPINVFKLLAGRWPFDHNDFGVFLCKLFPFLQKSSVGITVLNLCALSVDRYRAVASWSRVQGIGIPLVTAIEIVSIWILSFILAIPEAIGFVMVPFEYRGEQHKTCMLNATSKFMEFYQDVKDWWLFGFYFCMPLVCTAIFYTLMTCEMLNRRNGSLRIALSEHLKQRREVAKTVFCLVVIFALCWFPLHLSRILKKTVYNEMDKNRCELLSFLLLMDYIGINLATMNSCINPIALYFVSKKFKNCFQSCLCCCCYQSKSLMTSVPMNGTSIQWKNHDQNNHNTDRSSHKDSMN

[16] = target: Endothelin receptor type B (Homo sapiens) (UniProt P24530); assay: Inhibition of human endothelin ETB at 10 uM by radioligand displacement assay; how it was run: as §3
[17] = target: Epidermal growth factor receptor (Homo sapiens) (UniProt P00533); assay: Inhibition of human epidermal growth factor receptor at 10 uM by radioligand displacement assay; how it was run: as §3
Chain of Epidermal growth factor receptor (Homo sapiens) (P00533 whole entry): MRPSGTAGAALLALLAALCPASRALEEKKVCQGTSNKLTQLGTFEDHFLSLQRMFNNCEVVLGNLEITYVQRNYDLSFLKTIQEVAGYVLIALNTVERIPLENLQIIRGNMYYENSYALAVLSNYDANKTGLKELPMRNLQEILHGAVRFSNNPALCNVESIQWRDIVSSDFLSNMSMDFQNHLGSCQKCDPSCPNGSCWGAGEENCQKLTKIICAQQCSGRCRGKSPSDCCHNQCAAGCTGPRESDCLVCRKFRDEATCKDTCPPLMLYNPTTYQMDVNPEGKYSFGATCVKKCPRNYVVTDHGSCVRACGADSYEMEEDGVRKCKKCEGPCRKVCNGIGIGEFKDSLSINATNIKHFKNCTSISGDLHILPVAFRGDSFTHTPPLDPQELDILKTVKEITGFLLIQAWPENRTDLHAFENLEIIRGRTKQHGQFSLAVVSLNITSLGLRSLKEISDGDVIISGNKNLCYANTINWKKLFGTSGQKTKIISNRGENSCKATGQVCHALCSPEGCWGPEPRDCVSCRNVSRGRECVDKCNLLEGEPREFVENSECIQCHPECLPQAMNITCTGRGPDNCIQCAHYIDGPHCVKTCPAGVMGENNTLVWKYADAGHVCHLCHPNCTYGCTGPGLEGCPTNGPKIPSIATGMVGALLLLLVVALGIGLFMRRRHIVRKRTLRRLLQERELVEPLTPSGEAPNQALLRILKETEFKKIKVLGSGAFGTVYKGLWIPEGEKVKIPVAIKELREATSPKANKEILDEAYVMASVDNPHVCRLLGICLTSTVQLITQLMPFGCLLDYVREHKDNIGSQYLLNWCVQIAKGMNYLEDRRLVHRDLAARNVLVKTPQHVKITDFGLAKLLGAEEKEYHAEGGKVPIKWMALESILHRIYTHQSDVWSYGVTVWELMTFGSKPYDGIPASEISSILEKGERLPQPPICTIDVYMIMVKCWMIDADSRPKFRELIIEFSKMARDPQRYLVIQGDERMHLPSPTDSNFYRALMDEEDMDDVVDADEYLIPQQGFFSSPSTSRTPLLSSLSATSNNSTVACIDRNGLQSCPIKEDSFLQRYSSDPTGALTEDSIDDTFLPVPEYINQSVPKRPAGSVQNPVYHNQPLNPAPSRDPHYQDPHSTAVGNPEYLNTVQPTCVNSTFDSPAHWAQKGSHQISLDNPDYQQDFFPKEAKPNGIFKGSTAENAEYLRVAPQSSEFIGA

[18] = target: Estrogen receptor (Homo sapiens) (UniProt P03372); assay: Inhibition of human estrogen receptor-alpha at 10 uM by radioligand displacement assay; how it was run: as §3
[19] = target: Pyroglutamylated RF-amide peptide receptor (Homo sapiens) (UniProt Q96P65); assay: Inhibition of human GPR103 receptor at 10 uM by radioligand displacement assay; how it was run: as §2
Rattus norvegicus [20] = species on record: Rattus norvegicus; assay: Inhibition of rat GABAA receptor flunitrazepam site at 10 uM by radioligand displacement assay; how it was run: as §3
Rattus norvegicus [21] = species on record: Rattus norvegicus; assay: Inhibition of rat GABAA receptor muscimol site at 10 uM by radioligand displacement assay; how it was run: as §3
Rattus norvegicus [22] = species on record: Rattus norvegicus; assay: Inhibition of rat kainate receptor glutamate binding site at 10 uM by radioligand displacement assay; how it was run: as §3
[23] = target: Glutamate NMDA receptor (Rattus norvegicus) (UniProt P35439+Q00959+Q00960+Q00961+Q62645+Q8VHN2+Q9R1M7); assay: Inhibition of rat NMDA receptor glutamate binding site at 10 uM by radioligand displacement assay; format: protein-complex assay; how it was run: as §3
[24] = target: Histamine H2 receptor (Homo sapiens) (UniProt P25021); assay: Inhibition of human histamine H2 receptor at 10 uM by radioligand displacement assay; how it was run: as §3
Rattus norvegicus [25] = species on record: Rattus norvegicus; assay: Inhibition of rat imidazoline I2 receptor at 10 uM by radioligand displacement assay; how it was run: as §3
[26] = target: Cysteinyl leukotriene receptor 1 (Homo sapiens) (UniProt Q9Y271); assay: Inhibition of human cysteinyl CysLT1 receptor at 10 uM by radioligand displacement assay; how it was run: as §2
Chain of Cysteinyl leukotriene receptor 1 (Homo sapiens) (Q9Y271 whole entry): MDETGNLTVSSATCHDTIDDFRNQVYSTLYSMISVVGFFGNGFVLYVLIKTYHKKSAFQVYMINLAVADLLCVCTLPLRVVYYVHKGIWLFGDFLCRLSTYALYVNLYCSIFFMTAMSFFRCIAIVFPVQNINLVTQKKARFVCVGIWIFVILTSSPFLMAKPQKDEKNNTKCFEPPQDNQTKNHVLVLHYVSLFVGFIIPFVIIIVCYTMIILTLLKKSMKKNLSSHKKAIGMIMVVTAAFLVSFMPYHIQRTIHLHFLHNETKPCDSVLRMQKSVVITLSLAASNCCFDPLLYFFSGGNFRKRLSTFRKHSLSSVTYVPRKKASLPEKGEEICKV

[27] = target: Muscarinic acetylcholine receptor M2 (Homo sapiens) (UniProt P08172); assay: Inhibition of human muscarinic M2 receptor at 10 uM by radioligand displacement assay; how it was run: as §3
[28] = target: Neuropeptide Y receptor type 2 (Homo sapiens) (UniProt P49146); assay: Inhibition of human Neuropeptide Y Y2 receptor at 10 uM by radioligand displacement assay
How it was run: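 Single concentration of 10 μM, tested in duplicate in a contract panel of 68 in vitro enzyme and receptor binding assays covering common adverse CNS, cardiovascular, pulmonary and genotoxic targets.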

Mus musculus [29] = species on record: Mus musculus; assay: Inhibition of mouse phorbol ester site of PKC at 10 uM by radioligand displacement assay; how it was run: as §3
hERG = hERG (Homo sapiens, UniProt Q12809); assay: Inhibition of human ERG at 10 uM by radioligand displacement assay; how it was run: as §2
Chain of hERG (Q12809 whole entry): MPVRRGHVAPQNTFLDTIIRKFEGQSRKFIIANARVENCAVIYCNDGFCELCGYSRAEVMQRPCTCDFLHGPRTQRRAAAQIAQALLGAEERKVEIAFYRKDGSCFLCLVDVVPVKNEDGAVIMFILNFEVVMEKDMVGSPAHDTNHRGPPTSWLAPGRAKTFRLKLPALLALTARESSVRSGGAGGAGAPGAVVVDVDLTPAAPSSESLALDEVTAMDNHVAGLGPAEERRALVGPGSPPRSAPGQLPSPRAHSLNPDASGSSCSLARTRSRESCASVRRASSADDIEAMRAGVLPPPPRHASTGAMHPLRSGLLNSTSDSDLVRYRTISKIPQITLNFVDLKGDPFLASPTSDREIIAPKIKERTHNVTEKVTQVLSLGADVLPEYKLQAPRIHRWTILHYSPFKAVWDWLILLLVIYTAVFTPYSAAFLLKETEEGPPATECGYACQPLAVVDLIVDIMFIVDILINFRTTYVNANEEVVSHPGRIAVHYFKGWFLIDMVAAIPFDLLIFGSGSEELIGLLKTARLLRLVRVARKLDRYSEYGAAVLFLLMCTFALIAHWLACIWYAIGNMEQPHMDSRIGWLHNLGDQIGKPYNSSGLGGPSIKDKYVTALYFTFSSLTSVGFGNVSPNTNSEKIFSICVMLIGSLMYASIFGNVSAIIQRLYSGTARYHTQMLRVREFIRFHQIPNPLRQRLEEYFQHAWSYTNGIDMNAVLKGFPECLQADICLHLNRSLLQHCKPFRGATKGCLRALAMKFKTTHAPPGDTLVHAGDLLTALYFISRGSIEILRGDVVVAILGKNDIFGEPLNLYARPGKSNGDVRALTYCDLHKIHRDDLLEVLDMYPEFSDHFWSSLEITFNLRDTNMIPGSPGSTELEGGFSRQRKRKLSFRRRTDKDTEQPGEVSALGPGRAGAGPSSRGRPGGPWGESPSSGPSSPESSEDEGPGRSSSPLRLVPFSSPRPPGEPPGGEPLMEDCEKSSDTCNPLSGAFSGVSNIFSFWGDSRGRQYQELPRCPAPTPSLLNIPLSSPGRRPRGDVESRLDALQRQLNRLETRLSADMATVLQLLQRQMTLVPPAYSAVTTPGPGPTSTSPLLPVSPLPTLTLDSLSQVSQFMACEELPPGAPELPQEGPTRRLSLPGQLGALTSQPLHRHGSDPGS

Rattus norvegicus [30] = species on record: Rattus norvegicus; assay: Inhibition of rat purinergic P2Y receptor at 10 uM by radioligand displacement assay; how it was run: as §3
Rattus norvegicus [31] = species on record: Rattus norvegicus; assay: Inhibition of rat Rolipram binding site at 10 uM by radioligand displacement assay; how it was run: as §3
Rattus norvegicus [32] = species on record: Rattus norvegicus; assay: Inhibition of rat sodium channel site 2 at 10 uM by radioligand displacement assay; how it was run: as §3
Mus musculus [33] = assay: Neuroprotective activity in SOD1 G93A mutant B6SJL mouse ALS model assessed as life extension at 20 mg/kg administered qd for 1 week (reference value: 125.7 +/- 4.9 days); format: functional
[34] = test system: Superoxide dismutase [Cu-Zn] (Homo sapiens), P00441 [G94A]; assay: Inhibition of SOD1 G93A mutant aggregation-induced cytotoxicity in human SH-SY5Y cells by cytotoxicity protection assay; format: cell-based
Chain of Superoxide dismutase [Cu-Zn] (Homo sapiens), P00441 [G94A] (P00441 whole entry G94A): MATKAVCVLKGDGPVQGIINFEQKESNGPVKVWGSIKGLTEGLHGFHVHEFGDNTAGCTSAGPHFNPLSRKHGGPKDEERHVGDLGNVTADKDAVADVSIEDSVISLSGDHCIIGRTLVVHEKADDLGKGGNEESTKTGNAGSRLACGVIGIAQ

[35] = test system: Superoxide dismutase [Cu-Zn] (Homo sapiens), P00441 [G94A]; assay: Inhibition of SOD1 G93A mutant aggregation-induced cytotoxicity in human HEK293 cells by cytotoxicity protection assay; format: cell-based
Mus musculus [36] = assay: Neuroprotective activity in SOD1 G93A mutant B6SJL mouse ALS model assessed as life extension administered qd starting at 6 weeks of age throughout life

In the case of `O=c1cc(COc2cc(Cl)cc(Cl)c2)[nH][nH]1`, the Activity (Mus musculus [1]) is reported as 13.3%, the Papp (Caco-2) is reported as 36.7 ×10⁻⁶ cm/s and the efflux ratio [2] is reported as 0.4. It also gave a concentration at 6 h [3] of 347 µM, an AUC/dose (Rattus norvegicus [4]) of 50 ng·h/mL/mg/kg and a half-life [5] of 2.1 h. The Cmax [6] was 39 ng/mL, the inhibition [7] was -2% and the inhibition [8] was 8%. It also gave an inhibition [9] of 1%, an inhibition [10] of -2% and an inhibition [11] of 5%. For the same compound, the inhibition [12] was -10%, the inhibition at 10 µM [13] was -2% and the inhibition [14] was 3%. It also gave an inhibition (Homo sapiens) of -3%, an inhibition [15] of 3% and an inhibition [16] of 0%. It also gave an inhibition [17] of 5%, an inhibition [18] of 10% and an inhibition [19] of 3%. For the same compound, the inhibition (Rattus norvegicus [20]) was 12%, the inhibition (Rattus norvegicus [21]) was 1% and the inhibition (Rattus norvegicus [22]) was 24%. For the same compound, the inhibition [23] was -3%, the inhibition [24] was 3% and the inhibition (Rattus norvegicus [25]) was 12%. It also gave an inhibition [26] of 0%, an inhibition [27] of -2% and an inhibition [28] of 6%. The inhibition (Mus musculus [29]) was 1%, the inhibition at 10 µM (hERG) was -7% and the inhibition (Rattus norvegicus [30]) was 5%. It also gave an inhibition (Rattus norvegicus [31]) of -2%, an inhibition (Rattus norvegicus [32]) of 4% and a Survival (Mus musculus [33]) of 142.5 days. The inhibition [34] was “Active”, the inhibition [35] was “Active” and the Activity (Mus musculus [36]) was “Dose-dependent effect”.
